# A selection: hits, their analogues and other compounds. The true share with any hit is near 2.5%.
# GalR3 antagonist: antagonists of human GalR3; hit rate 0.44% among 360,000; HEK293 GalR3-CNG cAMP membrane potential fluorescence; galR3 body fused to GalR1 C-terminus; O60755; inhibition, % at 3 µM;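 active means inhibition above the screen-wide average plus 3 SD, cut at about 13% in these data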;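 further: forskolin and galanin both at EC90 stimulate the cells; cAMP rise reported by CNG channel membrane potential dye signal; 0% = forskolin plus galanin with DMSO and 100% = forskolin alone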
# NR2E3 ag-1: NR2E3 (human) agonism. Q9Y5X4. GST-NR2E3/biotin-RetCOR TR-FRET, 1536-well. inhibition of corepressor binding, % at 4.78 µM. hit rate 0.12% among 320,000. AID 2300;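 active means percent inhibition above the cutoff of mean plus 3 SD of all tested compounds, set per screening campaign, cut at about 20% in these data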;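 further: 0% = DMSO wells and 100% = biotin wells as full block of FRET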
# Target sequence (Q9Y5X4 whole entry, looked up): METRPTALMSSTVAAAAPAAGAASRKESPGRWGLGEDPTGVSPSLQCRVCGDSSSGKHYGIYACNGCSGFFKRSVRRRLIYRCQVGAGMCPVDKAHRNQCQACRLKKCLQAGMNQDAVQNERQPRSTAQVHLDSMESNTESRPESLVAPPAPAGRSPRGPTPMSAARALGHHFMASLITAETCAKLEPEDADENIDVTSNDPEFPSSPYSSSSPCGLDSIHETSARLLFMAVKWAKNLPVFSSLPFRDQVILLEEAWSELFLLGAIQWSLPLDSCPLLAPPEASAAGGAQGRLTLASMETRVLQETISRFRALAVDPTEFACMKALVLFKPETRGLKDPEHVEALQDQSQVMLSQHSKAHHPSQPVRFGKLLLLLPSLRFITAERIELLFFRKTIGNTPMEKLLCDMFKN
#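 system = GST-tagged NR2E3 plus biotinylated RetCOR corepressor | input = 1.35 nM GST-NR2E3 | also added = 7 nM biotin-RetCOR | schedule = 5 h incubation at 4 °C | measured by = TR-FRET with europium anti-GST and streptavidin-D2, 340 nm excitation | read-out = percent loss of FRET ratio relative to control wells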
# MsrA act: activators of bovine methionine sulfoxide reductase A. AID 602163. hit rate 0.3% among 360,000. purified bovine MsrA, absorbance read-out. activation, % at 10.6 µM; in the data active means activation above about 7.5%;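 further: 0% = vehicle and 100% = reference activator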
# NR2E3 ag-2: activates human NR2E3 receptor; Q9Y5X4; CHO-S Gal4-NCOR/VP16-NR2E3 two-hybrid, luciferase; inhibition of corepressor binding, % at 3.98 µM; hit rate 0.35% among 360,000;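 active means inhibition above the mean of all tested compounds plus 3 SD, cut at about 70% in these data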;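 further: 0% = DMSO with NR2E3 transfected cells and 100% = cells lacking NR2E3 construct; higher means lower luciferase signal from less NR2E3 corepressor binding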
# MsrA inhibitor: inhibitors of bovine MsrA | hit rate 0.75% among 360,000 | inhibition, % at 15.5 µM | purified bovine MsrA, absorbance read-out; in the data active means inhibition above about 4.5%;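 further: 0% = vehicle wells with enzyme and 100% = reference inhibitor wells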
# NadD block: blocks S. aureus nicotinate mononucleotide adenylyltransferase | inhibition, % at 20 µM | purified NadD enzyme, colorimetric absorbance read-out | AID 602399 | hit rate 0.78% among 360,000; in the data active means inhibition above about 26%
# * marks the source's active call; other numbers are inactive results; . = not tested or not shown.
SMILES,GalR3 antagonist,NR2E3 ag-1,MsrA act,NR2E3 ag-2,MsrA inhibitor,NadD block
CCOC(=O)c1c(C)[nH]c(C)c1C(=O)CSc1nc2ccccc2c(=O)n1-c1ccccc1C,-7,0,-8,-17,1,-1
CCOc1ccc(NC(=S)NC(=O)c2c(Br)cnn2C)c([N+](=O)[O-])c1,-1,0,-4,-27,1,-5
Cc1[nH]n(C(N)=S)c(=O)c1N=Nc1cc(-c2ccc(Br)cc2)[nH]n1,-7,1,-6,-3,0,43*
CC1CCN(c2cc(N3CCC(C)CC3)c([N+](=O)[O-])cc2/C=C(\C#N)c2nn(-c3ccccc3)c(N)c2C#N)CC1,3,3,-11,2,0,51*
O=C1C(Nc2ccccc2)=C/C(=N/S(=O)(=O)c2cccs2)c2ccccc21,.,6,-1,102*,.,1
COc1ccc(C=NNC(=S)NN=Cc2ccc(OC)c(OC)c2)cc1OC,16*,.,1,-3,5.7*,4
Cc1csc(NC(=O)CSc2nc3ccccc3c3c2CCCC3)n1,-5,3,-3,-33,2,5
COc1cc(CNCCc2ccccc2)ccc1OCc1ccc(Cl)nc1,-4,3,-1,-8,1,-2
O=C1C(=Cc2ccc(Br)o2)C(=O)c2ccccc21,.,3,-9,-98,.,33*
Nc1ccc(CCn2ccnc2)cc1,-10,0,-3,-21,0,34*
Cc1cc(C)n(-c2nc(NC(C)C)nc(NC(C)C)n2)n1,-5,2,-1,81*,-1,-4
Cc1ccc(-c2cc(C(=O)N/N=C/C=C/c3ccccc3)n[nH]2)s1,-4,5,-7,-28,4.6*,19
O=C(O)c1cc(-c2cccs2)nc2ccc(F)cc12,-4,5,-3,-18,2,-6
Cc1cc(/C=N/Nc2ccc([N+](=O)[O-])cn2)c(C)n1-c1ccccc1,-6,-1,-2,-39,2,31*
O=C(CNc1cccc2ccccc12)N/N=C/C=C/c1ccco1,-7,1,-5,4,4.6*,24
Cc1cc(Cl)ccc1OCC(=O)Nc1ccncc1,55*,4,1,12,1,-6
CCCCC[C@H](O)/C=C/[C@@H]1[C@@H](C/C=C\CCCC(=O)OC)[C@@H](O)C[C@H]1O,.,-1,-3,1,.,14
COc1ccc(F)cc1-c1cc(NC=O)c2ncc(-c3cc(OC)c(OC)c(OC)c3)n2c1,-1,.,-1,7,0,5
COc1ccc(C2NC(=S)NC3=C2CCCC3=C2SCCS2)cc1 (stereo unspecified),-5,3,-9,10,0,61*
NC1=NCc2ccccc21,-6,0,-1,-8,0,3
C=C1C(=O)c2sccc2C(c2ccc(OC)c(OC)c2)C1COC(C)=O (stereo unspecified),28*,.,-15,22,1,1
O=C1N/C(=N\N=C\c2ccco2)SC1Cc1ccccc1[N+](=O)[O-] (stereo unspecified),-2,2,-5,-11,4.6*,2
O=C(O)c1ccccc1NS(=O)(=O)c1ccc(N/N=C/c2ccc(O)c(O)c2)c([N+](=O)[O-])c1,-7,.,-8,-27,4.8*,19
COc1cc(/C=C2\C(=N)N3N=C(S(C)(=O)=O)SC3=NC2=O)cc(OC)c1OCCOc1cccc(C)c1,-9,4,-4,-9,1,32*
CN(C(=O)c1cccc(NC(=O)Cc2ccc(NC(=O)C3CCN(C(=O)c4ccccc4)CC3)cc2)c1)C1CCC1,1,.,1,-47,-1,8
SMILES,GalR3 antagonist,NR2E3 ag-1,MsrA act,NR2E3 ag-2,MsrA inhibitor,NadD block
CCN(C[C@H]1N[C@@](C)(C(=O)OC)[C@H]2C(=O)N(C)C(=O)[C@@H]12)S(=O)(=O)c1ccc(-c2ccccc2)cc1,-4,.,0,2,1,0
CC1=C(C(=O)Nc2ccccc2)C(c2ccc3c(c2)OCO3)C2=C(CCCC2=O)N1 (stereo unspecified),1,5,-6,14,2,4
C#CCOCCOCCOCCNc1nc(N2CCN(C(=O)CCCCCCCCCCNC(=O)[C@H]([C@@H](C)CC)n3cc(CCCCN=C(N)N)nn3)CC2)nc(N2CCN(C(=O)CCCCCCCCCCNC(=O)[C@H](CO)n3cc(CCCCCN)nn3)CC2)n1,.,5,6,-11,.,36*
CCOC(=O)C1CCN(C(=O)Nc2ccc3nc(-c4ccco4)c(-c4ccco4)nc3c2)CC1,.,3,-2,-26,.,66*
CNc1n[nH]c(=S)s1,-2,-8,6,-2,-1,-1
N#Cc1cn(-c2ccccc2)nc1-c1ccc2c(c1)OCCO2,0,0,0,-47,0,4
Cc1ccc(CNC(=O)c2ccc3c(=O)n(CC4CCCO4)c(=S)[nH]c3c2)cc1 (stereo unspecified),-6,3,-6,14,-1,-1
CC(CCCN1CCCC1)Nc1ccnc2cc(Cl)ccc12 (stereo unspecified),-5,.,-1,-24,4.8*,-2
COc1cc(-c2cnc3c(NC=O)cc(-c4ccccc4)cn23)cc(OC)c1OC,-2,.,-3,-27,-1,0
CC1(C(=O)Nc2ccc(F)c(Cl)c2)Cc2c(-c3cccc(C(F)(F)F)c3)ccnc2O1 (stereo unspecified),-5,.,-3,-10,0,0
O=C(CCN1C(=O)/C(=C/c2ccccc2Cl)SC1=S)NC1C=CS(=O)(=O)C1 (stereo unspecified),-9,3,-1,4,2,37*
O=C1NN(c2ccccc2)C(=O)/C1=C/c1ccc(Sc2ccc(Cl)cc2)o1,8,2,-7,11,1,52*
CCCS(=O)(=O)NC(=O)C1(C)CCCN(C(=O)c2cc(C(C)(C)C)nn2C)C1 (stereo unspecified),-1,.,-5,-4,0,2
COc1cc(OC)cc(C(=O)Nc2nnc(-c3cccnc3)o2)c1,-1,1,-5,-14,1,9
Cc1c(N2C(=O)/C(=C\c3cccc4ccccc34)SC2=S)c(=O)n(-c2ccccc2)n1C,4,0,-10,-10,0,42*
O=C1Nc2cc3c(cc2C1=O)sc1ccccc13,3,-2,-1,-63,0,2
COc1cc(C2C3=C(CCCC3=O)Nc3[nH]n(-c4ccccc4)c(=O)c32)ccc1OC(C)=O (stereo unspecified),-4,-2,-4,-17,4.6*,-4
COc1cccc(-c2cc3nc(-c4ccccc4)cc(=O)n3[nH]2)c1,-6,0,-2,-133,0,7
C/C=C\C=C/C(=O)Nc1cccc(C2=NOC3(C2)C[C@@H](C(N)=O)N(C(=O)c2ccc(Cl)cc2)C3)c1 (stereo partly specified),0,3,-1,-3,-1,6
COC(=O)c1ccc(N2CCc3ccccc32)c([N+](=O)[O-])c1,-10,8,-3,-11,2,-18
Cc1nn(-c2ccccc2)c(Cl)c1/C=C(/CC(=O)O)c1nc2ccccc2s1,-6,.,-4,18,2,10

# Source: PubChem BioAssay (several laboratories)
